Results on 32 compounds are retold here after ChEMBL document CHEMBL1944607, “7-Substituted-pyrrolo[3,2-d]pyrimidine-2,4-dione derivatives as antagonists of the transient receptor potential ankyrin 1 (TRPA1) channel: a promising approach for treating pain and inflammation” (Bioorg Med Chem, 2012).

As usually defined, the inhibition is the change of the read-out against control, counted positive when it falls. As usually defined, the IC50 is the concentration at which inhibition is half-maximal.

Structures are written as SMILES. Calls of active or inactive are those of the source. No cut-off for these calls is given here.

For assay [1], the target named is T1, Transient receptor potential cation channel subfamily A member 1 (Homo sapiens, UniProt O75762). The experiment in a line: Antagonist activity at human TRPA1 expressed in human IMR90 cells assessed as inhibition of acrolein-induced calcium influx at 30 uM after 40 mins by fluorescence analysis. The conditions noted are these: IMR-90. Type of assay: functional, cell-based. The procedure, abridged:
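IMR90 fetal lung fibroblasts, which constitutively express human TRPA1, were grown in DMEM with 10% FBS and 2 mM L-glutamine at 37 °C under 5% CO₂, then plated on glass coverslips to 60% confluence. Cells were loaded with Fura-2 AM for 40 min at 37 °C in HEPES buffer (pH 7.4, 0.1% BSA). Single-cell F340/F380 ratio was recorded during acrolein challenge in the presence of antagonist. %inhibition is mean ± SEM from ≥25 cells across three experiments; IC₅₀ (with CI) comes from a variable-slope sigmoidal fit.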

For assay [2], the target named is Transient receptor potential cation channel subfamily V member 1 (Rattus norvegicus) (UniProt O35433). The assay is described as follows: Antagonist activity at Sprague-Dawley rat TRPV1 expressed in rat DRG neurons assessed as inhibition of capsaicin-induced calcium influx after 40 mins by fluorescence analysis. Type of assay: functional.
Chain of Transient receptor potential cation channel subfamily V member 1 (Rattus norvegicus) (O35433 whole entry): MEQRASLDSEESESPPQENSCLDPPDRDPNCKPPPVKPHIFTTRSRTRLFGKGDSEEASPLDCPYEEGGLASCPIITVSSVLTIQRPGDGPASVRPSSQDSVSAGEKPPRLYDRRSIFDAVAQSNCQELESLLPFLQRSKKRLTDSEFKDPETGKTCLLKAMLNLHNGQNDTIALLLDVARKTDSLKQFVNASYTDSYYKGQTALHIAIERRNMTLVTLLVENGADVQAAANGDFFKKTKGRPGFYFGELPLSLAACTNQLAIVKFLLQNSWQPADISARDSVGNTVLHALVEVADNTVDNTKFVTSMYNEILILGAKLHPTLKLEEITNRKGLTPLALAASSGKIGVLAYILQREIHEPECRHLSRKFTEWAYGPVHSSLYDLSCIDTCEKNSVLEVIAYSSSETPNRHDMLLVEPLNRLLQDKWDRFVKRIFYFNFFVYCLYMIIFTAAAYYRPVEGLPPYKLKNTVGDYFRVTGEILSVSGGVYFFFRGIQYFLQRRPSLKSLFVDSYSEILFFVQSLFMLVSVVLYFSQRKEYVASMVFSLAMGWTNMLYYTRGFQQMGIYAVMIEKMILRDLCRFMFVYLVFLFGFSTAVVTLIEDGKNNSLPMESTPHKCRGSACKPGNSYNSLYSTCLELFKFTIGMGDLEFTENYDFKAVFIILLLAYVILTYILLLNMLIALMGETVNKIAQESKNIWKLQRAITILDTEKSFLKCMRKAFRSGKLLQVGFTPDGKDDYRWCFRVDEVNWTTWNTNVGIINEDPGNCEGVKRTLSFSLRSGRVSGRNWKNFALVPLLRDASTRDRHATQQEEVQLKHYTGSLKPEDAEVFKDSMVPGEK
The target of assay [3] is T1, Transient receptor potential cation channel subfamily A member 1. The assay is described as follows: Antagonist activity at human TRPA1 expressed in CHO cells assessed as inhibition of calcium influx. The class given is functional, cell-based.
Assay [4] has the same target. The experiment in a line: Antagonist activity at human TRPA1 expressed in human IMR90 cells assessed as inhibition of acrolein-induced calcium influx at 3 uM after 40 mins by fluorescence analysis. Type of assay: functional, cell-based. The conditions noted are these: IMR-90.
Assay [5] deals with Transient receptor potential cation channel subfamily A member 1 (Rattus norvegicus, UniProt Q6RI86). The assay is described as follows: (§1) Antagonist activity at Sprague-Dawley rat TRPA1 expressed in rat DRG neurons assessed as inhibition of acrolein-induced calcium influx after 40 mins by fluorescence analysis. The class given is functional. In outline:
(§2)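 DRG neurons came from male Sprague–Dawley rats (100 g). Ganglia were digested in HBSS with collagenase 1A (2 mg/ml) and trypsin (1 mg/ml) for 35 min at 37 °C, dissociated through 23–25 G needles in medium with 10% FBS and 10% horse serum, then filtered and centrifuged. Neurons were loaded with Fura-2 AM for 40 min at 37 °C in HEPES buffer (pH 7.4). F340/F380 was recorded under acrolein with antagonist present. %inhibition is mean ± SEM from ≥20 neurons across three experiments; IC₅₀ comes from a variable-slope sigmoidal fit.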

The target in assay [6] is Transient receptor potential cation channel subfamily A member 1 (Rattus norvegicus) (UniProt Q6RI86). The assay is described as follows: Antagonist activity at Sprague-Dawley rat TRPA1 expressed in rat DRG neurons assessed as inhibition of acrolein-induced calcium influx at 30 uM after 40 mins by fluorescence analysis. The class given is functional. In outline:
as §2

Assay [7] concerns the target T1, Transient receptor potential cation channel subfamily A member 1. The experiment in a line: Antagonist activity at human TRPA1 expressed in human IMR90 cells assessed as inhibition of acrolein-induced calcium influx after 40 mins by fluorescence analysis.
The target of assay [8] is Transient receptor potential cation channel subfamily A member 1 (Rattus norvegicus) (UniProt Q6RI86). The experiment in a line: Antagonist activity at Sprague-Dawley rat TRPA1 expressed in rat DRG neurons assessed as inhibition of acrolein-induced calcium influx at 3 uM after 40 mins by fluorescence analysis. The class given is functional. In outline: as §2
Chain of Transient receptor potential cation channel subfamily A member 1 (Rattus norvegicus) (Q6RI86 whole entry): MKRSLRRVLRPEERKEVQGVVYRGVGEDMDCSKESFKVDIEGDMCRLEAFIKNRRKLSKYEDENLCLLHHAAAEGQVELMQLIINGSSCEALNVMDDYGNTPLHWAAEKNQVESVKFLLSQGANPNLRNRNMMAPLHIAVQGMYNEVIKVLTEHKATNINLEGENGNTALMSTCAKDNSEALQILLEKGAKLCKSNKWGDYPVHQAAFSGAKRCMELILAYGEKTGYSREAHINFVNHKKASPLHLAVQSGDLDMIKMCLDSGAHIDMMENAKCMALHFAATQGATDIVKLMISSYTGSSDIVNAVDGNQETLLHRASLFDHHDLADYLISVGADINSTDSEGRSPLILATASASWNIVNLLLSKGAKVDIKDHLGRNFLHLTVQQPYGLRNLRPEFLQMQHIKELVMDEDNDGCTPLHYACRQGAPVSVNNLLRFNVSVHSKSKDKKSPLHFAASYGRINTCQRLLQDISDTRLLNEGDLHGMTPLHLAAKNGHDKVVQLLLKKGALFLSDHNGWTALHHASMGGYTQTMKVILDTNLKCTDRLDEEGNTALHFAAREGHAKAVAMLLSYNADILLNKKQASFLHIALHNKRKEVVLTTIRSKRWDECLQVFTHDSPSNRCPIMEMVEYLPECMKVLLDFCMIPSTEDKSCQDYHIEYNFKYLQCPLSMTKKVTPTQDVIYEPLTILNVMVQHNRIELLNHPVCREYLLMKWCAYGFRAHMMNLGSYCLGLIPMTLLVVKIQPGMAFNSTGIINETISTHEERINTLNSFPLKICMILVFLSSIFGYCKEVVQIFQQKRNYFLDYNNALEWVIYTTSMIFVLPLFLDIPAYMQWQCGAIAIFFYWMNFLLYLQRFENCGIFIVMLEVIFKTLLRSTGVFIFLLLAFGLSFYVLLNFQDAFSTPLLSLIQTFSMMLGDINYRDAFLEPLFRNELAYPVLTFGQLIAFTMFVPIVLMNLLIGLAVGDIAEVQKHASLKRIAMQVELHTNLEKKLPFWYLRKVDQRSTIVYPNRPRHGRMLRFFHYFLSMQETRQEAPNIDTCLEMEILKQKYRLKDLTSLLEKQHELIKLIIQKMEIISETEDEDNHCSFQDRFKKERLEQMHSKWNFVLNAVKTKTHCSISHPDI
For assay [9] the target is unchanged. The assay is described as §1. The class given is functional. In outline: as §2
The target in assay [10] is T1, Transient receptor potential cation channel subfamily A member 1. The conditions noted are these: IMR-90, 1 uM.

Chain of Transient receptor potential cation channel subfamily A member 1 (Rattus norvegicus, UniProt Q6RI86) (Q6RI86 whole entry): as above
T1 sequence (O75762 whole entry): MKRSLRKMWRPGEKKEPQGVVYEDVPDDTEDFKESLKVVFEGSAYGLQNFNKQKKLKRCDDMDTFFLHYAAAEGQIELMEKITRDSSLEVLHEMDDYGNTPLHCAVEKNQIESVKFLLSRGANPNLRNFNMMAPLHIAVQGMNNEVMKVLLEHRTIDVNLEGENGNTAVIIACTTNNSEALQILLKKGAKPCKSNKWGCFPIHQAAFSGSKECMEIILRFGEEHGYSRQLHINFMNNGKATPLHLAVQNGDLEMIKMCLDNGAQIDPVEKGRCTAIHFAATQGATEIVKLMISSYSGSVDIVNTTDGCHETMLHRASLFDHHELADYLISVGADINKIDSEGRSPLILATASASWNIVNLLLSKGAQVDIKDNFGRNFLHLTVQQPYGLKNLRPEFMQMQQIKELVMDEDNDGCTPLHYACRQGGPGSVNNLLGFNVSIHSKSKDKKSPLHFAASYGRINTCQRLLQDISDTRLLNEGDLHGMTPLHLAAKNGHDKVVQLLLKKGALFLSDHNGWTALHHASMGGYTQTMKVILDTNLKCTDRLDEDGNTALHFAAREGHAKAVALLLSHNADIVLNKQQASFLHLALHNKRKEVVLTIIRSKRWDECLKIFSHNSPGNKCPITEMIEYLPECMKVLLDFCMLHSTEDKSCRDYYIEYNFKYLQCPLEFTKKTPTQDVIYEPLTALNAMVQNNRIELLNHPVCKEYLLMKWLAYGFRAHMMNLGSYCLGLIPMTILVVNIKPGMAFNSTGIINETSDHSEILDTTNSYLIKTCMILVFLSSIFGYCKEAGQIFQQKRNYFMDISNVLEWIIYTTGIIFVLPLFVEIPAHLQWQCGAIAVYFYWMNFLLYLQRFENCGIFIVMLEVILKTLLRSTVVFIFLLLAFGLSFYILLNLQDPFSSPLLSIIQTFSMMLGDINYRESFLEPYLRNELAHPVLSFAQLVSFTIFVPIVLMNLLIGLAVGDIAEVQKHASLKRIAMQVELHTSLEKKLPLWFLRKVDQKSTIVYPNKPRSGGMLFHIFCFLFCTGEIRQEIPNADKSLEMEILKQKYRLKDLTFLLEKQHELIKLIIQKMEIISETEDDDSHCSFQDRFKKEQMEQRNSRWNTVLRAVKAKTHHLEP

As for `Cn1c(=O)c2c(ccn2CC(=O)NCc2ccccc2)n(C)c1=O`, in assay [1], the inhibition is less than 50%.
Still for that read-out and setting: the value for `Cn1c(=O)c2c(ccn2CC(=O)Nc2ccc(Cl)cc2)n(C)c1=O` was less than 50%.
Still for that read-out and setting: the value for `COc1ccc(NC(=O)Cn2ccc3c2c(=O)n(C)c(=O)n3C)cc1` was less than 50%; that for `Cn1c(=O)c2c(ccn2CC(=O)Nc2nc(-c3ccc(I)cc3)cs2)n(C)c1=O` was less than 50%; that for `Cn1c(=O)c2c(ccn2CC(=O)NCCCc2ccccc2)n(C)c1=O` was less than 50%.
On the same count and under the same terms, the value for `Cn1c(=O)c2c(ccn2CC(=O)Nc2ccc(F)cc2F)n(C)c1=O` was less than 50%; that for `Cc1ccc(CNC(=O)Cn2ccc3c2c(=O)n(C)c(=O)n3C)cc1` was less than 50%.
`COc1cccc(C2NC(=S)NC3=C2C(=O)c2ccccc23)c1` (centres undefined): the inhibition result in assay [2] is “inactive”. In addition, the IC50 stood at 128 nM in [3], 3400 nM in assay [5] and 1500 nM in assay [7]. In addition, the inhibition is 98.8% in assay [1], 83.1% in [4], 99.5% in assay [6] and 40.2% in [8].
As to `Cn1c(=O)c2c(ccn2CC(=O)Nc2nc(-c3ccc(F)c(C(F)(F)F)c3)cs2)n(C)c1=O`, in assay [2], the inhibition entry was “inactive”. The inhibition in assay [1] was 99.3%; in assay [4] it was 76.1%; in assay [9], “Dose-dependent effect”; in assay [6] it was 99.6%; in assay [8], 80.6%. The IC50 in [5] and in assay [7] was 1300 nM throughout.
Consider `Cn1c(=O)c2c(ccn2CC(=O)Nc2ccc(SC(F)(F)F)cc2)n(C)c1=O`, for which the inhibition in assay [1] is less than 50%.
Same read-out and setting: in the case of `Cn1c(=O)c2c(ccn2CC(=O)Nc2ccc(N3CCOCC3)cc2)n(C)c1=O` it was less than 50%; in that of `CN(C(=O)Cn1ccc2c1c(=O)n(C)c(=O)n2C)c1ccc(F)cc1`, less than 50%.
`Cn1c(=O)c2c(ccn2CC(=O)Nc2nc(-c3ccc(F)cc3)cs2)n(C)c1=O`: the inhibition is 82.8% in [1], 47.9% in assay [4], 99.2% in [6] and 3.6% in assay [8]. For the same compound, in [7], the IC50 turned out to be 4100 nM.
`Cn1c(=O)c2c(ccn2CC(=O)NC23CC4CC(CC(C4)C2)C3)n(C)c1=O`: in assay [1], the inhibition was less than 50%.
On the same count and under the same terms, the value for `Cn1c(=O)c2c(ccn2CC(=O)NCCc2ccccc2)n(C)c1=O` was less than 50%.
On to `Cn1c(=O)c2c(ccn2CC(=O)Nc2ccc(OC(F)(F)F)cc2)n(C)c1=O`, for which the inhibition came out at 99.5% in [6] and 36.8% in assay [8].
Take `CC(C)c1ccc(NC(=O)Cn2cnc3c2c(=O)n(C)c(=O)n3C)cc1`: the inhibition result in assay [2] is “inactive”. Further, the inhibition in [1] came to 97.5%; in assay [4], 73.2%; in [6], 99.8%; in assay [8], 80.7%. For the same compound, in [5], the IC50 was 2100 nM.
Turning to `CC(=C\c1ccc(Cl)cc1)/C(C)=N/O` [AP18 5], the inhibition result in assay [2] was “inactive”. Besides, the inhibition in [1] is 98.9%; in assay [4], 69.1%; in [6] it was 90.1%; in assay [8], 45.2%. The figures for the IC50 in [5] and in assay [7] were 3400 nM and 2200 nM, respectively.
Turning to `Cn1c(=O)c2c(ccn2CC(=O)Nc2ccc(C(F)(F)F)cc2)n(C)c1=O`, the inhibition result in assay [2] is “inactive”. Besides, the inhibition was 99.1% in assay [1]; 99% in assay [4]; 88.7% in assay [10]; “Dose-dependent effect” in assay [9]; 99.7% in assay [6]; 58.8% in assay [8]. For the same compound, the values for the IC50 in assay [5] and in assay [7] were 2800 nM and 400 nM, respectively.
Regarding `Cn1c(=O)c2c(ccn2CC(=O)Nc2ccc(S(=O)(=O)NCc3ccccc3)cc2)n(C)c1=O`, in assay [1], the inhibition is less than 50%.
Still for that read-out and setting: in the case of `Cn1c(=O)c2c(ccn2CC(=O)Nc2ccc(C3CCCCC3)cc2)n(C)c1=O` it was less than 50%; in that of `Cn1c(=O)c2c(ccn2CC(=O)Nc2ccc(F)c(F)c2)n(C)c1=O`, less than 50%; in that of `Cn1c(=O)c2c(ccn2CC(=O)Nc2cccc(I)c2)n(C)c1=O`, less than 50%.
For `Cn1c(=O)c2c(ccn2CC(=O)Nc2ccc(I)cc2)n(C)c1=O`, the results for the inhibition in assay [6] and in assay [8] were 85.4% and 12.4%, respectively.
With `Cn1c(=O)c2c(ccn2CC(=O)Nc2nc(-c3ccccc3)cs2)n(C)c1=O`, the inhibition in assay [1] was less than 50%.
In the case of `CCN(CC)S(=O)(=O)c1ccc(NC(=O)Cn2ccc3c2c(=O)n(C)c(=O)n3C)cc1`, the inhibition in assay [1] is less than 50%.
With `CCCCCCc1ccc(NC(=O)Cn2ccc3c2c(=O)n(C)c(=O)n3C)cc1`, the inhibition is 93.3% in assay [6] and 35.5% in [8].
With `CCCCc1ccc(NC(=O)Cn2ccc3c2c(=O)n(C)c(=O)n3C)cc1`, the inhibition in assay [1] was found to be 99%; in assay [4], 93.5%; in assay [6], 97.1%; in assay [8], 94.4%. For the same compound, the IC50 in assay [7] came to 1100 nM.
On to `Cn1c(=O)c2c(ccn2CC(=O)Nc2ccc(C(C)(C)C)cc2)n(C)c1=O`, for which the inhibition in [6] amounted to 95.8%; in [8] it was 10.7%.
The corresponding values for `CCCCCCc1ccc(-c2csc(NC(=O)Cn3ccc4c3c(=O)n(C)c(=O)n4C)n2)cc1` are 99.4% and 92.4%.
Turning to `CC(C)c1ccc(NC(=O)Cn2ccc3c2c(=O)n(C)c(=O)n3C)cc1`, in [1], the inhibition is less than 50%.
In the case of `Cn1c(=O)c2c(ccn2CC(=O)Nc2nc(-c3ccc(C(F)(F)F)cc3)cs2)n(C)c1=O`, the inhibition worked out at 80.2% in [6] and 58.3% in [8].
